Screening data: PubChem BioAssay, The Scripps Research Institute Molecular Screening Center
In the library only some 4.6% were active in any assay of this set; here they are far more common.
TAAR1 agonist: human TAAR1 agonism; CHO RD-HGA16 TAAR1, Fluo-8 calcium fluorescence; vehicle wells 0%, saturating PEA agonist 100%; activation, % at 3 µM; 0.99% of 360,000 active;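 active means activation above the mean activation of all test compounds in the run plus 3 SD, cut at about 38% in these data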
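System: CHO-derived RD-HGA16 cells with stable Gα16 and human TAAR1. Times: 17-24 h plating, Fluo-8 75 min 37 °C, 30 min RT. Measured by: calcium-sensitive Fluo-8 signal, excitation 470-495, emission 515-575 nm. Read-out basis: % activation relative to PEA EC100 response. Control set: DMSO and PEA EC100. Repeats: no replicates (n 1).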
OX1R antag-1: antagonists of human orexin 1 receptor; CHO/OX1R cells, Fluo-8 calcium fluorescence, orexin A; O43613; inhibition, % at 5 µM; 0.43% of 330,000 active;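 active means inhibition above its plate's threshold, mean inhibition of all tested compounds on the plate plus 3 SD, cut at about 37% in these data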;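 further: 0% = orexin A challenge wells and 100% = SB-334867-A antagonist wells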
Target sequence (O43613 whole entry, looked up): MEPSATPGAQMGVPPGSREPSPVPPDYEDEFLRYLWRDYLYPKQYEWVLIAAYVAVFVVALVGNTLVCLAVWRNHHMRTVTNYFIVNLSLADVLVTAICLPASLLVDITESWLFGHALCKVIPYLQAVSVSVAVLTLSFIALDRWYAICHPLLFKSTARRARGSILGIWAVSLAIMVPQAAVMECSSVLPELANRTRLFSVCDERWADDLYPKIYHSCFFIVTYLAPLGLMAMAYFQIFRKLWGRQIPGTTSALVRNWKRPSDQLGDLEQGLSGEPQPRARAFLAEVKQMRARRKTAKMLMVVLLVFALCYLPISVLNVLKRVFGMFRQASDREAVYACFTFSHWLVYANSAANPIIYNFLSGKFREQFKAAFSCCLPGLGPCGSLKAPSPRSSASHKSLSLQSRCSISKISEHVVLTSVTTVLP
GPR7 antagonist: antagonists of human GPR7 (neuropeptides B/W receptor 1); inhibition, % at 4.4 µM; P48145; 1.1% of 290,000 active; GPR7-expressing cells, fluorescence antagonist assay; in the data active means inhibition above about 16%, passing the limit was not always enough;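 further: cells stimulated with the agonist NPW; 0% = agonist with vehicle and 100% = vehicle without agonist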
CHO parental Ca: signal in parental CHO cells, OX1R antagonist counter-screen | 0.63% of 330,000 active | inhibition, % at 5.6 µM | parental CHO-K1, ATP-induced calcium, Fluo-8 fluorescence;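 active means inhibition above that plate's mean sample inhibition plus 3 SD, cut at about 26% in these data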;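 further: 0% = ATP-challenged DMSO wells and 100% = DMSO wells without ATP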
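Test system: untransfected parental CHO cell line. Compound: one dose, 5.6 µM nominal. Detection: intracellular calcium via Fluo-8 no-wash fluorescent dye. Measure: % inhibition. Benchmarks: ATP-challenged DMSO wells low, unchallenged DMSO wells high.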
TAAR1 antagonist: antagonists of human TAAR1. Q96RJ0. CHO RD-HGA16 TAAR1, Fluo-8 calcium fluorescence, antagonist. inhibition, % at 3 µM. 1.5% of 360,000 active;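 active means inhibition above a per-plate cutoff, the mean inhibition of test compounds on that plate plus 3 SD, cut at about 49% in these data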;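 further: 0% = DMSO plus EC80 beta-PEA response and 100% = DMSO alone without agonist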
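Test system: CHO RD-HGA16 cells bearing hTAAR1 | Reagent: β-PEA, EC80 | Compound dosing: 3 µM, single point | Schedule: Dye loading 75 min at 37 °C, then 30 min room temperature | Signal: Calcium fluorescence with Fluo-8 | Evaluation: Percent inhibition of PEA-evoked calcium signal, max/basal emission ratio | Control set: DMSO-only wells and EC80 β-PEA-stimulated wells | Repeats: Singlicate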
OX1R antag-2: blocks the human orexin 1 receptor. O43613. OX1R-expressing cells, FRET antagonist read-out. inhibition, % at 6.6 µM. 1.8% of 330,000 active; in the data active means inhibition mostly above about 38%, no sharp cut-off; inactive means mostly below about 40%;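 further: 0% = agonist challenge alone and 100% = reference antagonist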
nonsel antag count: nonselective antagonism, TAAR1 counter-screen. shares compounds with TAAR1 antagonist. counterscreen cell line, calcium fluorescence, antagonist mode. inhibition, % at 3 µM. 77% of 2,400 active; in the data active means inhibition above about 22%;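 further: CHO-Ga16 host cells stimulated with ATP at an EC80 level; 0% = agonist EC80 plus vehicle and 100% = vehicle without agonist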
TAAR1 antag conf: confirmation of human TAAR1 antagonists; 40% of 2,400 active; TAAR1-expressing cells, fluorescence antagonist read-out; inhibition, % at 3 µM; shares compounds with TAAR1 antagonist; AID 651785; in the data active means inhibition above about 49%;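 further: CHO-Ga16 host cells challenged with agonist PEA near its EC80; 0% = agonist at EC80 plus vehicle and 100% = vehicle with no agonist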
Ga16 ag counter: nonselective Ga16 agonism, counter-screen; shares compounds with TAAR1 antagonist; Ga16-expressing cells, calcium fluorescence, agonist counterscreen; activation, % at 3 µM; 18% of 2,400 active; AID 651953; in the data active means activation above about 12%;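 further: 0% = vehicle wells and 100% = saturating stimulus response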
TAAR1 ag counter: TAAR1 agonism, antagonist counter-screen | shares compounds with TAAR1 antagonist | hTAAR1 cell line, fluorescence activation, agonist mode | activation, % at 3 µM | 2% of 2,400 active | AID 651955; in the data active means activation above about 37%;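 further: CHO cells stably expressing TAAR1 with calcium dye readout; 0% = DMSO vehicle and 100% = full agonist response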
* marks the source's active call; other numbers are inactive results; nt = no result given.

SMILES | TAAR1 agonist | OX1R antag-1 | GPR7 antagonist | CHO parental Ca | TAAR1 antagonist | OX1R antag-2 | nonsel antag count | TAAR1 antag conf | Ga16 ag counter | TAAR1 ag counter
CC(=O)Nc1ccc(C(=O)N/N=C/c2ccccc2OC(=O)c2ccc(Cl)cc2)cc1 | 10 | -34 | 1 | -22 | 52* | 7 | 35* | 42 | 8 | 10
CC(C)(C)OC(=O)NCCCCCNC(=O)c1[nH]cnc1C(=O)Nc1ccc(Cl)cc1 | 15 | -27 | nt | -12 | 55* | -1 | 27* | 42 | 5 | 3
CCc1nn(CC(=O)N2CCN(c3ccc(F)cc3)CC2)c(=O)c2cc3occc3n12 | 14 | -21 | -13 | -4 | -9 | -4 | nt | nt | nt | nt
Cc1ccccc1C(=O)N[C@H](C(=O)N1CCC[C@H]1C(=O)NCc1ccccc1)c1ccccc1 | 2 | nt | nt | nt | -37 | nt | nt | nt | nt | nt
CCOC(=O)N1CCC(NC(=O)c2ccc3c(c2)sc2nc(-c4ccccc4)cn23)CC1 | 17 | -7 | 5 | -15 | 57* | 15 | 31* | 35 | 10 | 8
Nc1[nH]c(C(=O)c2ccccc2)c(-c2ccc(Cl)cc2)c1C(=O)c1c[nH]c2cc(F)ccc12 | 3 | nt | nt | nt | -14 | nt | nt | nt | nt | nt
CC(C)(C)c1cccc(N/C(=C\C(=O)c2ccccc2)c2ccccc2)c1 | 0 | nt | nt | nt | -18 | nt | nt | nt | nt | nt
COC(=O)C1=C(C)N(Cc2cccc(C(F)(F)F)c2)C(=NCc2ccc3c(c2)OCO3)NC1c1ccc(Cl)cc1 (stereo not drawn) | 29 | nt | nt | nt | 56* | nt | 37* | 41 | 19* | 52*
CCOC(=O)C1=C(C)NC(C)=C(C(=O)OCC)C1C(=O)OCC(=O)NC1CCCCC1 | 18 | -14 | nt | -4 | 61* | 15 | 27* | 52* | 10 | 16
COc1cccc(NC(=O)CN(C)C(=O)c2cc(-c3ccccc3)nc3ccc(C)cc23)c1 | 11 | nt | nt | nt | 74* | nt | 40* | 61* | 10 | 7
Nc1ccc(C#Cc2ccc3oc4ccccc4c(=O)c3c2)cc1 | 10 | -17 | nt | 1 | 68* | 28 | 19 | 23 | 3 | 4
O=C(NCCN1CCC(n2c(=O)[nH]c3ccccc32)CC1)c1cccc(F)c1 | 3 | nt | nt | nt | -6 | nt | nt | nt | nt | nt
C[C@@H]1CN([C@H](C)CO)S(=O)(=O)c2ccc(Br)cc2O[C@H]1CN(C)C(=O)Nc1ccccc1 | 8 | nt | nt | nt | 2 | nt | nt | nt | nt | nt
O=C(CN1C(=O)C(=O)N(C2CCCC2)C1=O)NCCc1ccc(F)cc1 | 4 | -11 | nt | -15 | -16 | 3 | nt | nt | nt | nt
COC(=O)c1ccccc1NC(=O)CSc1nnnn1-c1ccc(C)cc1C | 14 | -27 | 12 | 0 | 50* | -3 | 30* | 32 | 4 | 3
Clc1ccc2c(NCc3cccs3)ncnc2c1 | 12 | -24 | 16 | 8 | 23 | 18 | nt | nt | nt | nt
CC(C)Cn1c(N)c(C(=O)COC(=O)CCc2nc3ccccc3c(=O)[nH]2)c(=O)n(C)c1=O | 11 | -33 | nt | -25 | 13 | 1 | nt | nt | nt | nt
CCN=C(NCC)SC1CC(=O)N(c2ccc(F)cc2)C1=O (stereo not drawn) | 14 | -17 | -4 | -9 | 90* | 11 | 28* | 57* | 9 | 14
Cc1ccc(NC(=O)Cn2nc(C(=O)O)c3ccccc3c2=O)cc1S(=O)(=O)N1CCCCCC1 | -4 | nt | nt | nt | 102* | nt | 36* | 43 | 9 | 6
Cc1ccc(-c2nc3cccnc3o2)cc1NC(=O)COc1ccc(Cl)cc1C | 8 | -20 | -11 | -20 | -1 | 13 | nt | nt | nt | nt
